In ChEMBL document CHEMBL1629670, “In vitro activities of retigeric acid B alone and in combination with azole antifungal agents against Candida albicans” (2009):
≈ marks a conversion by molar mass, not a printed value.

Columns and labels:
Format in all cases: functional
Candida albicans [1] = assay: Antifungal activity against Candida albicans CA138 after 48 hrs by broth microdilution method; conditions: CA138, 48 h
Procedure, shortened: (§1)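 CLSI M27-A2 broth microdilution of clinical isolates in RPMI 1640 buffered to pH 7.0 with 0.165 M MOPS. Final inoculum 0.5 x 10^3 to 2.5 x 10^3 cells/ml, incubated 35°C for 48 h. Growth read as OD490 with background subtracted. MIC taken as the lowest drug concentration giving 80% growth reduction versus drug-free control. Run in triplicate.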

Candida albicans [2] = assay: Antifungal activity against Candida albicans CA127 after 48 hrs by broth microdilution method; conditions: CA127, 48 h; procedure, shortened: as §1
Candida albicans [3] = assay: Antifungal activity against Candida albicans CA2 after 48 hrs by broth microdilution method; conditions: CA2, 48 h; procedure, shortened: as §1
Candida albicans [4] = assay: Antifungal activity against Candida albicans CA1 after 48 hrs by broth microdilution method; conditions: CA1, 48 h; procedure, shortened: as §1
Candida albicans [5] = assay: Antifungal activity against Candida albicans CA135 after 48 hrs by broth microdilution method; conditions: CA135, 48 h; procedure, shortened: as §1
Candida albicans [6] = assay: Antifungal activity against Candida albicans CA3 after 48 hrs by broth microdilution method; conditions: CA3, 48 h; procedure, shortened: as §1
Candida albicans [7] = assay: Antifungal activity against Candida albicans CA132 after 48 hrs by broth microdilution method; conditions: CA132, 48 h; procedure, shortened: as §1
Candida albicans [8] = assay: Antifungal activity against Candida albicans CA137 after 48 hrs by broth microdilution method; conditions: CA137, 48 h; procedure, shortened: as §1
Candida albicans [9] = assay: Antifungal activity against Candida albicans ATCC 10231 by broth microdilution method
Procedure, shortened: as §1, with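 “microdilution” for “microdilution of clinical isolates”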

Candida albicans [10] = assay: Antifungal activity against Candida albicans CA4 after 48 hrs by broth microdilution method; conditions: CA4, 48 h; procedure, shortened: as §1
Candida albicans [11] = assay: Antifungal activity against Candida albicans CA10 after 48 hrs by broth microdilution method; conditions: CA10, 48 h; procedure, shortened: as §1

Row | SMILES | MIC (Candida albicans [1]) [µg/mL] | MIC (Candida albicans [2]) [µg/mL] | MIC (Candida albicans [3]) [µg/mL] | MIC (Candida albicans [4]) [µg/mL] | MIC (Candida albicans [5]) [µg/mL] | MIC (Candida albicans [6]) [µg/mL] | MIC (Candida albicans [7]) [µg/mL] | MIC (Candida albicans [8]) [µg/mL] | MIC (Candida albicans [9]) [µg/mL] | MIC (Candida albicans [10]) [µg/mL] | MIC (Candida albicans [11]) [µg/mL]
1 | OC(Cn1cncn1)(Cn1cncn1)c1ccc(F)cc1F [FLUCONAZOLE] | 128 (≈ 418 µM) | 1 (≈ 3.27 µM) | 0.5 (≈ 1.63 µM) | 0.25 (≈ 0.816 µM) | 128 (≈ 418 µM) | 0.25 (≈ 0.816 µM) | 0.5 (≈ 1.63 µM) | 64 (≈ 209 µM) | 0.5 (≈ 1.63 µM) | 1 (≈ 3.27 µM) | 256 (≈ 836 µM)
2 | CCC(C)n1ncn(-c2ccc(N3CCN(c4ccc(OCC5COC(Cn6cncn6)(c6ccc(Cl)cc6Cl)O5)cc4)CC3)cc2)c1=O (stereo unspecified) [ITRACONAZOLE] | 64 (≈ 90.7 µM) | 0.016 (≈ 0.0227 µM) | 0.125 (≈ 0.177 µM) | 0.125 (≈ 0.177 µM) | 32 (≈ 45.3 µM) | 0.031 (≈ 0.0439 µM) | 0.031 (≈ 0.0439 µM) | 16 (≈ 22.7 µM) |  | 0.031 (≈ 0.0439 µM) | 128 (≈ 181 µM)
